# Source: ChEMBL document CHEMBL1126587, “Novel 6-alkoxypurine 2',3'-dideoxynucleosides as inhibitors of the cytopathic effect of the human immunodeficiency virus” (J Med Chem, 1993)
# Several values for one entry are separate records, joined by “and”; a condition that tells them apart may be missing. Equal entries are not always repeated.
# Legend:
# [1] = test system: MT4; assay: Anti-Human immunodeficiency virus activity against MT-4 cells; assay type: functional, cell-based
# Outline: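 MT4 cells infected with HTLV-IIIB at 100-fold TCID50 (100-fold the virus stock concentration giving 50% growth inhibition), compound present for 5 days. IC50 from cell growth protection. Each compound run in triplicate at least five times.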
# [2] = test system: MT4; assay: Percentage of MT-4 cell growth was calculated at 100 uM nucleosides after 5 days.; assay type: functional, Homo sapiens
# Outline: (§1)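 MT4 cells exposed to 100 μM nucleoside for 5 days, growth given as % of untreated control, which underwent at least three doublings.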
# [3] = test system: L cells; assay: Percentage of L cell growth at 100 uM nucleosides after 4 days.; assay type: functional, Mus musculus, L929
# Outline: (§2)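 Human sternal marrow D-98 cells or mouse connective tissue L cells exposed to 100 μM nucleoside for 4 days. Growth expressed as % of untreated control, which underwent at least three doublings.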
# [4] = Percentage of D98 cell growth at 100 uM nucleosides after 4 days.; assay type: functional, Homo sapiens; outline: as §2
# [5] = test system: MT4; assay: Effect of Phosphate buffered saline on the Anti-HIV activity in MT-4 cells; assay type: functional, cell-based; details: Homo sapiens
# Outline: (§3)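 Anti-HIV-1 assay in MT4 cells infected with 100-fold TCID50 HTLV-IIIB over 5 days, run with EHNA or coformycin at 0.1 or 1.0 μM to block deaminase; control wells received PBS in their place. IC50 determined; triplicates, at least five runs.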
# [6] = test system: MT4; assay: Effect of Coformycin on the Anti-HIV activity in MT-4 cells; assay type: functional, cell-based; details: Homo sapiens; outline: as §3
# [7] = test system: MT4; assay: Effect of Erythro-9-(2-Hydroxy-3-nonyl) adenine (EHNA) on the Anti-HIV activity in MT-4 cells; assay type: functional, cell-based, Homo sapiens; outline: as §3
# [8] = (§4) Percentage of control cell growth was calculated at 100 uM nucleosides after 4 days; assay type: functional, Homo sapiens; outline: as §2
# [9] = test system: L cells; assay: as §4; assay type: functional, Mus musculus, L929; outline: as §2
# [10] = test system: MT4; assay: Effect of Coformycin on the Anti-HIV activity in MT-4 cells at 0.10 uM; assay type: functional, cell-based; details: Homo sapiens; outline: as §3
# [11] = test system: MT4; assay: Effect of Coformycin on the Anti-HIV activity in MT-4 cells at 1.0 uM; assay type: functional, cell-based; details: Homo sapiens; outline: as §3
# [12] = test system: MT4; assay: Effect of Erythro-9-(2-Hydroxy-3-nonyl) adenine (EHNA) on the Anti-HIV activity in MT-4 cells at 1.0 uM; assay type: functional, cell-based; details: Homo sapiens; outline: as §3
# [13] = test system: MT4; assay: Effect of Erythro-9-(2-Hydroxy-3-nonyl) adenine (EHNA) on the Anti-HIV activity in MT-4 cells at 0.10 uM; assay type: functional, cell-based; details: Homo sapiens; outline: as §3
# [14] = test system: MT4; assay: Percentage of control cell growth was calculated at 100 uM nucleosides after 5 days; assay type: functional, Homo sapiens; outline: as §1
SMILES,IC50 [1],Control [2],Control [3],Control [4],also measured
CCC(CC)Oc1ncnc2c1ncn2C1CCC(CO)O1 (stereo not given),> 100 µM,100%,68%,60%,–
CCCCCCOc1ncnc2c1ncn2C1CCC(CO)O1 (stereo not given),18 µM,100%,42%,54%,IC50 [5]: 24 µM; IC50 [6]: > 200 µM; IC50 [7]: 25 µM and 60 µM
CCCCCCCCOc1ncnc2c1ncn2C1CCC(CO)O1 (stereo not given),> 32 µM,–,–,–,Control [8]: 29%; Control [9]: 28%
CCCC(C)Oc1ncnc2c1ncn2C1CCC(CO)O1 (stereo not given),80 µM,100%,67%,81%,–
CC(C)COc1ncnc2c1ncn2C1CCC(CO)O1 (stereo not given),52 µM,100%,98%,98%,–
COc1ncnc2c1ncn2C1CCC(CO)O1 (stereo not given),> 100 µM,100%,96%,97%,–
O=c1[nH]cnc2c1ncn2[C@H]1CC[C@@H](CO)O1 [DIDANOSINE],23 µM,100%,100%,97%,IC50 [10]: 28 µM; IC50 [11]: 39 µM; IC50 [5]: 30 µM; IC50 [12]: 31 µM; IC50 [13]: 30 µM
CCC(C)Oc1ncnc2c1ncn2[C@H]1CC[C@@H](CO)O1 (stereo not given in full),> 100 µM,100%,77%,77%,–
CC[C@H](C)Oc1ncnc2c1ncn2[C@H]1CC[C@@H](CO)O1,80 µM,100%,85%,81%,–
CCCCCCCCCOc1ncnc2c1ncn2C1CCC(CO)O1 (stereo not given),> 5 µM,–,–,–,Control [8]: 27%; Control [9]: 23%
CCCOc1ncnc2c1ncn2C1CCC(CO)O1 (stereo not given),> 100 µM,100%,87%,87%,–
CCOc1ncnc2c1ncn2C1CCC(CO)O1 (stereo not given),> 100 µM,100%,90%,82%,–
CCCCCCCCCCOc1ncnc2c1ncn2C1CCC(CO)O1 (stereo not given),> 5 µM,–,–,–,Control [8]: <1%; Control [14]: 20%; Control [9]: 6%
CCCCOc1ncnc2c1ncn2C1CCC(CO)O1 (stereo not given),70 µM,100%,68%,85%,IC50 [5]: 38 µM; IC50 [6]: > 200 µM; IC50 ([7]; mt4): 26 µM and 70 µM
CC(C)Oc1ncnc2c1ncn2C1CCC(CO)O1 (stereo not given),100 µM,100%,72%,74%,–
OCC1CCC(n2cnc3c(OCC(F)(F)F)ncnc32)O1 (stereo not given),> 100 µM,100%,82%,82%,–
CCCCCOc1ncnc2c1ncn2C1CCC(CO)O1 (stereo not given),50 µM,100%,48%,60%,–
C/C=C/COc1ncnc2c1ncn2C1CCC(CO)O1 (stereo not given),59 µM,100%,58%,35%,"IC50 [5]: 70 µM; IC50 [6]: > 200 µM; IC50 ([7]; Homo sapiens, MT4): 50 µM; IC50 ([7]; mt4): 80 µM"
CCCCCCCOc1ncnc2c1ncn2C1CCC(CO)O1 (stereo not given),25 µM,–,–,–,Control [8]: 47%; Control [9]: 34%
CC[C@@H](C)Oc1ncnc2c1ncn2[C@H]1CC[C@@H](CO)O1,> 100 µM,100%,81%,81%,–
OCC1CCC(n2cnc3c(OCCF)ncnc32)O1 (stereo not given),> 100 µM,100%,100%,76%,–
C=CCOc1ncnc2c1ncn2C1CCC(CO)O1 (stereo not given),97 µM,100%,70%,68%,–
